Measurements taken from ChEMBL document CHEMBL1629564, “Mechanisms accounting for fluoroquinolone resistance in Escherichia coli clinical isolates” (2009).
≈ marks a conversion by molar mass, not a printed value.

How the values were obtained:
Escherichia coli [1] = assay: Antimicrobial activity against Escherichia coli […] harboring gyrA L83, N87, parC I80, K84 and parE D460 mutant gene by agar dilution method; type: functional, K-12
Method in brief: (§1)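 Clinical E. coli isolates, with topoisomerase QRDR genotype (gyrA, gyrB, parC, parE) found by PCR sequencing. MICs for ciprofloxacin, gatifloxacin, levofloxacin and norfloxacin were measured by CLSI agar dilution using a modified dilution scheme. Where the agar dilution MIC was <1 μg/ml, the value came from at least two Etest measurements.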

Escherichia coli [2] = assay: Antimicrobial activity against Escherichia coli K-12 harboring gyrA L83, Y87 and parC K84 mutant gene by agar dilution method; type: functional
Escherichia coli [3] = assay: Antimicrobial activity against Escherichia coli K-12 harboring gyrA L83, Y87 and parC I80, G84 mutant gene by agar dilution method; type: functional
Escherichia coli [4] = assay: Antimicrobial activity against Escherichia coli harboring gyrA L83, Y87, parC I80, G84 and parE A458 mutant gene by agar dilution method
Escherichia coli [5] = assay: Antimicrobial activity against Escherichia coli K-12 harboring gyrA A83 mutant gene by agar dilution method; type: functional
Escherichia coli [6] = assay: Antimicrobial activity against Escherichia coli K-12 harboring by agar dilution method; type: functional
Escherichia coli [7] = assay: Antimicrobial activity against Escherichia coli K-12 harboring gyrA L83, N87 mutant gene by agar dilution method; type: functional
Escherichia coli [8] = assay: Antimicrobial activity against Escherichia coli K-12 harboring gyrA L83, N87 and parC K84 mutant gene by agar dilution method; type: functional
Escherichia coli [9] = assay: Antimicrobial activity against Escherichia coli K-12 harboring gyrA L83, N87 and parC I80 mutant gene by agar dilution method; type: functional
Escherichia coli [10] = assay: Antimicrobial activity against Escherichia coli […] harboring gyrA L83, N87, parC I80 and parE M464 mutant gene by agar dilution method; type: functional, K-12; method in brief: as §1
Escherichia coli [11] = assay: Antimicrobial activity against […] harboring gyrA L83, N87, parC I80 and parE […] mutant gene by agar dilution method; type: functional, K-12; method in brief: as §1
Escherichia coli [12] = assay: Antimicrobial activity against Escherichia coli K-12 harboring gyrA L83, N87 and parC I80, G84 mutant gene by agar dilution method; type: functional
Escherichia coli [13] = assay: Antimicrobial activity against […] harboring gyrA L83, N87, gyrB T471 and parC I80, G84 mutant gene by agar dilution method; type: functional, K-12; method in brief: as §1
Escherichia coli [14] = assay: Antimicrobial activity against Escherichia coli K-12 harboring gyrA L83, Y87 mutant gene by agar dilution method; type: functional
Escherichia coli [15] = assay: Antimicrobial activity against Escherichia coli K-12 harboring gyrA L83, Y87 and parC I80 mutant gene by agar dilution method; type: functional
Escherichia coli [16] = assay: Antimicrobial activity against Escherichia coli […] harboring gyrA L83, Y87, parC I80 and parE A458 mutant gene by agar dilution method; type: functional, K-12; method in brief: as §1

SMILES	MIC (Escherichia coli [1])	MIC (Escherichia coli [2])	MIC (Escherichia coli [3])	MIC (Escherichia coli [4])	MIC (Escherichia coli [5])	MIC (Escherichia coli [6])	MIC (Escherichia coli [7])	MIC (Escherichia coli [8])	MIC (Escherichia coli [9])	MIC (Escherichia coli [10])	MIC (Escherichia coli [11])	MIC (Escherichia coli [12])	MIC (Escherichia coli [13])	MIC (Escherichia coli [14])	MIC (Escherichia coli [15])	MIC (Escherichia coli [16])
O=C(O)c1cn(C2CC2)c2cc(N3CCNCC3)c(F)cc2c1=O [CIPROFLOXACIN]	200 µg/mL (≈ 604 µM)	500 µg/mL (≈ 1510 µM)	40 µg/mL (≈ 121 µM)	300 µg/mL (≈ 905 µM)												
COc1c(N2CCNC(C)C2)c(F)cc2c(=O)c(C(=O)O)cn(C3CC3)c12 (stereo unspecified) [GATIFLOXACIN]	20 µg/mL (≈ 53.3 µM)	30 µg/mL (≈ 79.9 µM)	10 µg/mL (≈ 26.6 µM)	30 µg/mL (≈ 79.9 µM)	0.094 µg/mL (≈ 0.25 µM)	0.007 µg/mL (≈ 0.0186 µM)	10 µg/mL (≈ 26.6 µM)	30 µg/mL (≈ 79.9 µM)	10 µg/mL (≈ 26.6 µM)	20 µg/mL (≈ 53.3 µM)	10 µg/mL (≈ 26.6 µM)	10 µg/mL (≈ 26.6 µM)	20 µg/mL (≈ 53.3 µM)	0.5 µg/mL (≈ 1.33 µM)	10 µg/mL (≈ 26.6 µM)	20 µg/mL (≈ 53.3 µM)
C[C@H]1COc2c(N3CCN(C)CC3)c(F)cc3c(=O)c(C(=O)O)cn1c23.C[C@H]1COc2c(N3CCN(C)CC3)c(F)cc3c(=O)c(C(=O)O)cn1c23.O [LEVOFLOXACIN]	50 µg/mL	50 µg/mL	50 µg/mL	200 µg/mL	0.168 µg/mL		10 µg/mL	50 µg/mL	8 µg/mL	50 µg/mL	20 µg/mL	50 µg/mL	30 µg/mL	2 µg/mL	10 µg/mL	50 µg/mL
CCn1cc(C(=O)O)c(=O)c2cc(F)c(N3CCNCC3)cc21 [NORFLOXACIN]	400 µg/mL (≈ 1250 µM)	1000 µg/mL (≈ 3130 µM)	100 µg/mL (≈ 313 µM)	1000 µg/mL (≈ 3130 µM)	0.194 µg/mL (≈ 0.608 µM)	0.023 µg/mL (≈ 0.072 µM)	10 µg/mL (≈ 31.3 µM)	200 µg/mL (≈ 626 µM)	10 µg/mL (≈ 31.3 µM)	400 µg/mL (≈ 1250 µM)	50 µg/mL (≈ 157 µM)	200 µg/mL (≈ 626 µM)	200 µg/mL (≈ 626 µM)	8 µg/mL (≈ 25.1 µM)	50 µg/mL (≈ 157 µM)	300 µg/mL (≈ 939 µM)
